These results are taken from the EternaBench riboswitch data.

For the data set, the system named is MS2 coat protein. The experiment in a line: apparent Kd, MS2 coat protein; higher = weaker binding; RNA-MaP array; FMN 200 µM where present. The procedure, abridged:
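In 100 mM Tris-HCl pH 7.5, 80 mM KCl, 4 mM MgCl2, BSA, DTT, yeast tRNA and Tween-20, SNAP-549-labelled MS2 coat protein was titrated from 0.7 or 1.5 nM, doubling to 3 µM, over designs transcribed by stalled E. coli RNA polymerase on Illumina sequencing-chip clusters. This was done first without ligand, then with ligand held constant. After green signal was normalised to red-channel RNA signal and control-cluster median Fmax, the apparent Kd was taken as the median of filtered per-cluster binding-curve fits.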

Setting [1] is: designed as: OFF switch for flavin mononucleotide, no ligand.
[2] abbreviates: ligand present: flavin mononucleotide, designed as: OFF switch for flavin mononucleotide.
The mark [3] stands for this setting: designed as: ON switch for flavin mononucleotide, no ligand.
Setting [4] is: ligand present: flavin mononucleotide, designed as: ON switch for flavin mononucleotide.

Regarding “GACAUACGCGAUCCUUGGACAUGAGGAUCACCCAUGUACCGGAAGGAUAUCCUUCGCAAAAGCUAGGAGAAGGUUCGGUAGGUC”, the apparent Kd (in general, the concentration giving half-maximal binding under the conditions of the assay) runs as follows: under setting [1], 26.1 nM; under setting [2], 86.1 nM.
“AACAGUACAGGAUAUACAUGAGGAUCACCCAUGUGAGACUUAAGUGGCGUACCACAAAGUAGAAGGGUACUGGA”: the “apparent Kd” value under setting [1] was 94.7 nM and the “apparent Kd” value under setting [2] was 545 nM.
The corresponding values for “GGUGCUCAAAGAGUACCAAUACGAACAUGAGGAUCACCCAUGUAGGAUAUGCUACUCAAAGAGUAGCAGAAGGACAUGUGCCUA” are 16.4 nM and 116 nM.
The corresponding values for “CGAUGUUAUGCAGGAUAUCUCUCUUGAAUGCGGAGAGAAGGGCAUAGGGAGACAUACGCCUUAUUACAUGAGGAUCACCCAUGU” are 9.02 nM and 7.92 nM.
Turning to “CUUUUGUGAGGAUAUUAGUAGUAAAUAAAUAAAAUUACUACUGAGAAGGCACAUGAGGAUCACCCAUGUUCCUC”, the “apparent Kd” value by setting is: under setting [1], 33.7 nM; under setting [2], 317 nM.
Taken in the same sequence, the figures for “ACAUGAGGAUCACCCAUGUACAUGGGUUUAAUUGUUUGUUACUAGGAUAUGUAUUUGAAUUUACAACAGAAGGAGUAUUAAUGU” were 985 nM and 414 nM.
Taken in the same sequence, the figures for “CUCGAGUUAGGAUAUCGAACGUAACAAGCGGAAACUCCCGCCGAGAAGGAACAUGAGGAUCACCCAUGUGAAAC” were 14.9 nM and 18.3 nM.
Regarding “GCGGAACAUGAGGAUCACCCAUGUAUCCGAAAUAUGGACUCACAGGAUAUCCAGAGUUGCCAAUCGGAGAAGGGUGACUCCAGC”, the “apparent Kd” value amounted to 14.4 nM under setting [3] and 8.29 nM under setting [4].
On to “GUCAGCUCGUGAGGAUAUACAACACUGCUUCGACAGUGUAUUAAGAUCACAUGAGGAUCACCCAUGUAGAAGGCACGAGCUGAU”, for which the “apparent Kd” value reads like this: under setting [1], 13.6 nM; under setting [2], 211 nM.
The corresponding values for “CCAGCAAAAGUGAGGAUAUGCUGGUCCUUGGAUCAGCAGAAGGCACAUGAGGAUCACCCAUGUCGUGGAGCUGG” are 26.2 nM and 55.3 nM.
Regarding “CUCAAACAUGAGGAUCACCCAUGUGUUGUCAUGGGAGGAUAUCUAAGUUCAUUGUAUUCAGGAGAAGGCCUAUGUC”, the “apparent Kd” value was determined as 310 nM under setting [3] and 34.4 nM under setting [4].
The corresponding values for “GUUGGUGUAGAAGGAUAUUGGUGAGGCGUCUUGUACAUGAGGAUCACCCAUGUCAUUCUGCACGCCGAGAAGGUCUGCAAUUGG” are 67.9 nM and 57 nM.
For the sequence “GGAUAGGACAGAGGAUAUACGUGCUAGAGAUACUAGCAAAACUUCCUCACAUGAGGAUCACCCAUGUAGAAGGCUGUCCUAUCG”, the “apparent Kd” value is 16.7 nM under setting [1] and 564 nM under setting [2].
Taken in the same sequence, the figures for “UUUUUACAUGAGGAUCACCCAUGUGAGGAUAUGGUUUCGCUGGCCGUAGCCAGUGGAACCAGAAGGCGCGUGAU” were 95 nM and 136 nM.
Turning to “GGAAAACAUGAGGAUCACCCAUGUGAAAACGUGGGAGGAUAUGGAUGGAAACCAUACUGUCCAGAAGGCCCAUGUC”, the “apparent Kd” value was found to be 67.6 nM under setting [3] and 18.9 nM under setting [4].
“UUUAUGUGAGGAUAUCAGUAGUAAAAAAAUAAAAUUACUACUGAGAAGGCACAUGAGGAUCACCCAUGUGCUUC”: the “apparent Kd” value runs as follows: under setting [1], 19.5 nM; under setting [2], 15.1 nM.
Regarding “AGCUACGUUUCGUAGCAGUGUCAUCGAGAAGGCUCAUUAACAUGAGGAUCACCCAUGUAUUCAUGGGAGGAUAUCGAUGAUACA”, the “apparent Kd” value stood at 131 nM under setting [3] and 9.22 nM under setting [4].
Turning to “AGUGUCAUCGAGAAGGCCUCGACAUGAGGAUCACCCAUGUUGUUAUAUGGGAGGAUAUCGAUGAUACAGCUACGUUUCGUAGCA”, the “apparent Kd” value turned out to be 51.6 nM under setting [3] and 14.7 nM under setting [4].
Take “GGAUUUUACUAGUUUUCUAUACAUGAGGAUCACCCAUGUUUUUAGGAUAUCAGCGUGAAACACGCUGAGAAGGAAGAACAAUCC”: the “apparent Kd” value is 15.4 nM under setting [1] and 18.5 nM under setting [2].
Consider “GCAUCGCAUGUCAGGAUAUGCUGUACCUUGGUACAGCAGAAGGGACAUGAGGAUCACCCAUGUGCCUAUGAUGC”, for which the “apparent Kd” value reads like this: under setting [1], 39.7 nM; under setting [2], 353 nM.
Consider “UCCCUUGCUGGAGGAUAUCGCACAUGAGGAUCACCCAUGUCGGCACUCGGGCGCAUCCUCUUGGACGAGAAGGCCAGGAGGUAC”, for which the “apparent Kd” value runs as follows: under setting [1], 179 nM; under setting [2], 79.4 nM.
On to “CGCCGACAUGAGGAUCACCCAUGUCACAACUGGUCAGGAUAUGGUAUGAAAUGGCUAUUGCCAGAAGGGACCUCAG”, for which the “apparent Kd” value is 40.9 nM under setting [3] and 20.4 nM under setting [4].
On to “CGGUGACGUGUAGGAUAUGGCGCUGGGUUUUGCCCAGAAGGACAUGAGGAUCACCCAUGUGGUAGAGGGCUGGCGGCCGCCCGC”, for which the “apparent Kd” value under setting [1] stood at 29.4 nM and the “apparent Kd” value under setting [2] amounted to 29.2 nM.
Take “AAAGAAGAAAGACAGGAUAUGGAUGGGUAAACAUGAGGAUCACCCAUGUAUAAGAAAGAAAGAAACCAGAAGGGUCAAAAGAAAA”: the “apparent Kd” value by setting is: under setting [3], 165 nM; under setting [4], 33.6 nM.
Taken in the same sequence, the figures for “ACCGGGUACACAGGAUAUCACGUCCUGACAUGAGGAUCACCCAUGUCGGUCUGAGAAGGGUGGUCCCGCAGCCGACUGUGAUGG” were 254 nM and 27.3 nM.
For the sequence “AAAUUAGGGAGAGGAUAUUGACAUGAGGAUCACCCAUGUAUUUGGGAGUGUUUACUGAAUUCUUACGAGAAGGCUUACGAAAUU”, the “apparent Kd” value was 320 nM under setting [1] and 255 nM under setting [2].
Consider “AUCAGCUCGUCAGGAUAUACGUCACUCCGUCAGCAGUGUGGUAAGAUCACAUGAGGAUCACCCAUGUAGAAGGGACGAGCUGAU”, for which the “apparent Kd” value is 29.5 nM under setting [1] and 253 nM under setting [2].
Turning to “AAACCUAUAGGAUAUACAUGAGGAUCACCCAUGUUGCGAUUUUUUAGGUAACAGAUCCGUAGAAGGGUAGGUUA”, the “apparent Kd” value under setting [1] turned out to be 23.8 nM and the “apparent Kd” value under setting [2] turned out to be 57.6 nM.
As to “GACAUGGUCCAGAAGGGCUAUUUAUUUAAUUAUUAUUUAGAACAGCAUAGCAGGAUAUGGUUAACAUGAGGAUCACCCAUGUUC”, the “apparent Kd” value under setting [3] came to 26.2 nM and the “apparent Kd” value under setting [4] was determined as 20.8 nM.
As to “ACAUGAGGAUCACCCAUGUUACGAACAUGAGGAUCACCCAUGUAGGAUAUGCUACUCAAAGAGUAGCAGAAGGACAUGUGCCUU”, the “apparent Kd” value came out at 1090 nM under setting [1] and 559 nM under setting [2].
Taken in the same sequence, the figures for “AUUGUGUGAGGAUAUUAGUAGUAGAUGAAUGGAGUUGUGGCUGAGAAGGCACAUGAGGAUCACCCAUGUUCCUU” were 22.3 nM and 25.9 nM.
As for “CAUUCAAGCCAGAAGGAGUACACUACAUGAGGAUCACCCAUGUCUAAUACUAGGAUAUGGGCAUCUGGUAAUGUCUAAGGUGCG”, the “apparent Kd” value under setting [3] amounted to 111 nM and the “apparent Kd” value under setting [4] was 128 nM.
Take “ACAUGAGGAUCACCCAUGUAUUACAUGGUUAAGUUUAUUAACAGAAGGCGAAAAUACUUAUUGUUCGAGGAUAUGUAAUCAAUU”: the “apparent Kd” value reads like this: under setting [1], 38 nM; under setting [2], 54.3 nM.
Consider “GACAAACAUGAGGAUCACCCAUGUUCAGACGAACAAGGAUAUGUGUGGAAACCGUACUAUACAGAAGGUGUCUGUC”, for which the “apparent Kd” value reads like this: under setting [3], 39.7 nM; under setting [4], 23.8 nM.
The corresponding values for “AAGAAACAUGAGGAUCACCCAUGUGAUAAUAUGGGAGGAUAUACAAAGACGAAAGUCGAAGUAGAAGGCCUAUGAA” are 52.3 nM and 43.2 nM.
As to “AAGUGUAUAGGAUAUGCGUGGAAAAGGUGUAUUCACUAGCGACAUGAGGAUCACCCAUGUAGAAGGGUAUGUAA”, the “apparent Kd” value under setting [1] stood at 124 nM and the “apparent Kd” value under setting [2] is 64 nM.
On to “CUCAUGUGAGGAUAUCAGUAGUAAAAAAAAAAAAUUACUACUGAGAAGGCACAUGAGGAUCACCCAUGUGACUU”, for which the “apparent Kd” value runs as follows: under setting [1], 34.8 nM; under setting [2], 30.6 nM.
Taken in the same sequence, the figures for “AUCAGCUCGUCAGGAUAUACGUCACUGCGUCAGCAGUGUGGUAAGAUCACAUGAGGAUCACCCAUGUAGAAGGGACGAGGUGAU” were 14.9 nM and 265 nM.
“CGUCGCUGUCGAGAGGAUAUGCGGUGAUGGACAUGAGGAUCACCCAUGUUAGCGAUAGUAUCACGGUAGAAGGCUCUUACGACUG”: the “apparent Kd” value came to 32.9 nM under setting [3] and 25.3 nM under setting [4].
For the sequence “GCACAUGGCAUAGGAUAUAGAACUAUACUUUAUAUAGGUAGUUACACUUAACUAGAAGGAUGAUACAUGAGGAUCACCCAUGUA”, the “apparent Kd” value is, setting by setting: under setting [3], 16.8 nM; under setting [4], 14.5 nM.
As to “UGAAUGGCAGGAUAUACAUGAGGAUCACCCAUGUUGCUGCUCUAUAUGCCGUCCUUGAGUAGAAGGGUCAUUUA”, the “apparent Kd” value by setting is: under setting [1], 19.2 nM; under setting [2], 32.5 nM.
The corresponding values for “GUCAUUGACAAGAAGGCAAACAUGAGGAUCACCCAUGUUCUGCAUGUAUAUUGAGGAUAUUGCCAAUGCAUGUGGAUCACCCAA” are 6.92 nM and 11 nM.
Taken in the same sequence, the figures for “AUAUGCCAUGUAAGGAUAUACUGGAGCAUAAGCUCGUAGAAGGUACAUGAGGAUCACCCAUGUGGACCCGACAC” were 29.9 nM and 34.9 nM.
In the case of “UUGGACGUCGUAGGAUAUGUAGGAUAUUCCUACAUGAGGAUCACCCAUGUUGACAUGGAGGAAGGACAGAAGGACGAUGUCCAU”, the “apparent Kd” value was 667 nM under setting [3] and 98 nM under setting [4].
For “GUCGUGCGGCUUUGCUGUACGAGUACAUGAGGAUCACCCAUGUAGGAUAUGGUUCGCUUUGCGUGCCAGAAGGGCGUGCGUUGU”, the “apparent Kd” value under setting [1] stood at 28.7 nM and the “apparent Kd” value under setting [2] turned out to be 28.1 nM.
On to “CCGCAAAAGCAGGAUAUCGUAUCGGAUACGAUACGAGAAGGGCUAACAUGAGGAUCACCCAUGUGUCCUAGCGG”, for which the “apparent Kd” value came to 16.9 nM under setting [1] and 25.6 nM under setting [2].
Taken in the same sequence, the figures for “AACAGGCGUGCCCUGAGUCCACAUGAGGAUCACCCAUGUGAGAGAAGGACCCUCGAGAGAGUUGGGUAGGAUAUCUCCGAUGGG” were 24 nM and 57.5 nM.
The corresponding values for “UAAGUACGAGGAUAUACAUAGAUACAGAUACAUGUAGACGUACAUGAGGAUCACCCAUGUAGAAGGCGUAUAUA” are 67.9 nM and 239 nM.
